Assay results taken from the M2OR odorant receptor database.

How the values were obtained:
Details in all cases: stereoisomer not certain
OR4A15 (Homo sapiens) = OR4A15 (Homo sapiens) (UniProt Q8NGL6)
Procedure, shortened: (§1)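 Values were gathered from published papers (main text and supplementary material), with extra details requested from the original authors when needed, and checked for typos and inconsistencies. Each receptor–molecule pair is called responsive (active) if the original authors judged the measured signal statistically different from baseline, and non-responsive (inactive) otherwise. Assay methods varied by source, often transient mammalian cell-line luciferase assays. Recorded details include cell line, G-protein, co-transfected protein and tags.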

OR4A16 (Homo sapiens) = OR4A16 (Homo sapiens) (UniProt Q8NH70)
Procedure, shortened: as §1

OR4A47 (Homo sapiens) = OR4A47 (Homo sapiens) (UniProt Q6IF82)
Procedure, shortened: as §1

OR4A5 (Homo sapiens) = OR4A5 (Homo sapiens) (UniProt Q8NH83)
Procedure, shortened: as §1

OR4A8 (Homo sapiens) = OR4A8 (Homo sapiens) (UniProt P0C604)
Procedure, shortened: as §1

OR4B1 (Homo sapiens) = OR4B1 (Homo sapiens) (UniProt Q8NGF8)
Procedure, shortened: as §1

OR4C11 (Homo sapiens) = OR4C11 (Homo sapiens) (UniProt Q6IEV9)
Procedure, shortened: as §1

OR4C12 (Homo sapiens) = OR4C12 (Homo sapiens) (UniProt Q96R67)
Procedure, shortened: as §1

OR4C13 (Homo sapiens) = OR4C13 (Homo sapiens) (UniProt Q8NGP0)
Procedure, shortened: as §1

OR4C15 (Homo sapiens) = OR4C15 (Homo sapiens) (UniProt Q8NGM1)
Procedure, shortened: as §1

Measured: odorant receptor agonist call

Chain of OR4A5 (Homo sapiens) (Q8NH83 whole entry): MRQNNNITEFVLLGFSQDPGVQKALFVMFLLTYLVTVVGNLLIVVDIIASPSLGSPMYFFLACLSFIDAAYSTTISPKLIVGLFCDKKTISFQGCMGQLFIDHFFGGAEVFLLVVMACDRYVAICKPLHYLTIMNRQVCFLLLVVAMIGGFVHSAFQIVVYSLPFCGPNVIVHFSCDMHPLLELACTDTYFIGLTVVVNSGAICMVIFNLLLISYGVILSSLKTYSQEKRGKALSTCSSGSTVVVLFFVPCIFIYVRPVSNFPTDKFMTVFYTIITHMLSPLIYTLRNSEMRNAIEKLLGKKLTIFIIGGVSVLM
Chain of OR4C11 (Homo sapiens) (Q6IEV9 whole entry): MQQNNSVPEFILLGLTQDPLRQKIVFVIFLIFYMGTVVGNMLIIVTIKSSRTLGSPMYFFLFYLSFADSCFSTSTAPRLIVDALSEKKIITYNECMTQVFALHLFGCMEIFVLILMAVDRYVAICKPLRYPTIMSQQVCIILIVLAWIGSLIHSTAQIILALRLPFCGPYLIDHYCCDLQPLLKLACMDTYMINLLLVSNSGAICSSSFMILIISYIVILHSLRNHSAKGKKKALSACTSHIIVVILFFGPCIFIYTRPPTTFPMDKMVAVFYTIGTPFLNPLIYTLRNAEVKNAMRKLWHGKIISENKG
Chain of OR4A16 (Homo sapiens) (Q8NH70 whole entry): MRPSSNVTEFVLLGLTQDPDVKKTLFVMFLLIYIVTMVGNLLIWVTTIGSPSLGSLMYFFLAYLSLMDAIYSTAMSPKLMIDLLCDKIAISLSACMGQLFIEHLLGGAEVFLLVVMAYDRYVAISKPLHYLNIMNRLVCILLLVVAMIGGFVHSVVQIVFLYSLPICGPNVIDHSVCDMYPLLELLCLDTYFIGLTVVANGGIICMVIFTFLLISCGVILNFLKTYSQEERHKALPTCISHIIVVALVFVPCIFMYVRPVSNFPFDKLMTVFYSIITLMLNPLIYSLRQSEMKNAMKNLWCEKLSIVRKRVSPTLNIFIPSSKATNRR
Chain of OR4C13 (Homo sapiens) (Q8NGP0 whole entry): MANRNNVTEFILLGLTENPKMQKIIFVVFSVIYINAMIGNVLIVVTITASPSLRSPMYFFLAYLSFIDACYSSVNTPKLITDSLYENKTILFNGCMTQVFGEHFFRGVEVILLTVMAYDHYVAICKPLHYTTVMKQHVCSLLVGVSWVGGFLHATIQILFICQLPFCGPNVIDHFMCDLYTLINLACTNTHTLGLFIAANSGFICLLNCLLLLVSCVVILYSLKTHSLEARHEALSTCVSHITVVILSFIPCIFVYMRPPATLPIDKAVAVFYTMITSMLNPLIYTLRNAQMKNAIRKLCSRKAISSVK
Chain of OR4B1 (Homo sapiens) (Q8NGF8 whole entry): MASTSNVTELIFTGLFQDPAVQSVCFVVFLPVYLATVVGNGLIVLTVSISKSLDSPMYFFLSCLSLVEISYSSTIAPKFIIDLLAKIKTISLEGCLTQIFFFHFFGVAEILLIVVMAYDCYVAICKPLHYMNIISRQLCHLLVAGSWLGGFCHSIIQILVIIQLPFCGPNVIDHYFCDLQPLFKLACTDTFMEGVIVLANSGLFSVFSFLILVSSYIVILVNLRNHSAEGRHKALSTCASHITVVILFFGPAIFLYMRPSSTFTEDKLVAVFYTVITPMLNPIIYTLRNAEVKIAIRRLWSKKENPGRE
Chain of OR4C12 (Homo sapiens) (Q96R67 whole entry): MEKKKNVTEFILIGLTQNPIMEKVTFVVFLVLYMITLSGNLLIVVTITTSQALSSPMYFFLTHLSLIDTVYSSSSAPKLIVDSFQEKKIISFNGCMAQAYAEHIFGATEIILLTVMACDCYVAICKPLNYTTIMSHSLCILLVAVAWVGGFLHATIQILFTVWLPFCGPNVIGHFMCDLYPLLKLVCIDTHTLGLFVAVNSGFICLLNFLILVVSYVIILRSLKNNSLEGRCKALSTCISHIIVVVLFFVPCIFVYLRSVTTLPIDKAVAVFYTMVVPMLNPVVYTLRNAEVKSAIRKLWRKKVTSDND
Chain of OR4A15 (Homo sapiens) (Q8NGL6 whole entry): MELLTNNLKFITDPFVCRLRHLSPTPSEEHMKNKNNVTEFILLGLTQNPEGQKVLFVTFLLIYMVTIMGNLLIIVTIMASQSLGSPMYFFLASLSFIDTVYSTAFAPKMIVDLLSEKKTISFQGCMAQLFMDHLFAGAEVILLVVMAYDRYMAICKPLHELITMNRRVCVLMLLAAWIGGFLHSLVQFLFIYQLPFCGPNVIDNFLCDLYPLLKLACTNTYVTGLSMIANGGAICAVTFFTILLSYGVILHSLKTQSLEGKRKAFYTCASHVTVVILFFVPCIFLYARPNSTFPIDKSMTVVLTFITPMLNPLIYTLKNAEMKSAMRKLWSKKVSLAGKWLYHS
Chain of OR4A47 (Homo sapiens) (Q6IF82 whole entry): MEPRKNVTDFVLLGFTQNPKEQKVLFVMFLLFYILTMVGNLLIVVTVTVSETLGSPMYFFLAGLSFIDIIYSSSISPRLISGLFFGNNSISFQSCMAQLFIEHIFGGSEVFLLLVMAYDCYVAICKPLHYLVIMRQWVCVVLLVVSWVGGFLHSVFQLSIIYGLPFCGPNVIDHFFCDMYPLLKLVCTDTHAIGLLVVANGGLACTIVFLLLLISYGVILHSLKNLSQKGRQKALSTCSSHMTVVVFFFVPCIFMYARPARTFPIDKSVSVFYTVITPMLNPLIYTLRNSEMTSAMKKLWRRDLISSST
Chain of OR4C15 (Homo sapiens) (Q8NGM1 whole entry): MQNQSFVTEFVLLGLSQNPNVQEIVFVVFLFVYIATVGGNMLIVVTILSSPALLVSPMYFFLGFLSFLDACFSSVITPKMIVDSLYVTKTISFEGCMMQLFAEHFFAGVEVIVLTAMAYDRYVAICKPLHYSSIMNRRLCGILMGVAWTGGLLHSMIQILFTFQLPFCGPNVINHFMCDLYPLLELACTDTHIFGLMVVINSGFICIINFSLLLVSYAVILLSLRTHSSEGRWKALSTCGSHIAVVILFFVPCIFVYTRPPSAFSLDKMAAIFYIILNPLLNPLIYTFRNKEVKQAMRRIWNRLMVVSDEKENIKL
Chain of OR4A8 (Homo sapiens) (P0C604 whole entry): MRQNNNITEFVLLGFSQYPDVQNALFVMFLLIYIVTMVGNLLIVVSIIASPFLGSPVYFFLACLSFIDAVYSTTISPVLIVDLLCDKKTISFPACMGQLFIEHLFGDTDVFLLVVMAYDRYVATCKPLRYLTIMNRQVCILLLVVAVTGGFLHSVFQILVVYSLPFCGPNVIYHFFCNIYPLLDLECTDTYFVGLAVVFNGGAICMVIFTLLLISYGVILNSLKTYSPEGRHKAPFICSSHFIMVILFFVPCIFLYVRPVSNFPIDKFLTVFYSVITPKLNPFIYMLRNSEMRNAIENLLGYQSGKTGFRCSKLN

Cc1c([N+](=O)[O-])c(C)c([N+](=O)[O-])c(C(C)(C)C)c1[N+](=O)[O-]
inactive: all assays above

C=CCOC(=O)Cc1ccccc1
not listed: OR4A8 (Homo sapiens) | OR4C15 (Homo sapiens)
inactive: all other assays above
